Experiments:
Format in all cases: functional
Mus musculus [1] = experiment: Effect on compound induced hypothermia in Swiss Albino mouse at 5 mg/kg, sc in presence of 0.1 mg/kg WAY 100635 after 30 mins relative to control
How it was run: (§1)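 Male Albino Swiss mice. WAY 100635 (0.1 mg/kg sc, in distilled water) given 15 min before the agonist (5 mg/kg sc, in saline). Rectal temperature recorded 30 and 60 min after agonist and expressed as Δt from basal; n = 8 per group; compared with vehicle + agonist group.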

Mus musculus [2] = experiment: Decrease in body temperature in Swiss Albino mouse at 5 mg/kg, sc after 60 mins relative control; conditions: route subcutaneous
How it was run: (§2)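 Male Albino Swiss mice (24-28 g); drug dissolved in saline, injected sc at 10 mL/kg. Rectal temperature recorded with a thermometer at 30 and 60 min after injection. Result expressed as change (Δt) from basal temperature taken at the start of the experiment; n = 8 per group; mean ± SEM versus vehicle.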

Mus musculus [3] = experiment: Decrease in body temperature in Swiss Albino mouse at 5 mg/kg, sc after 30 mins relative control; conditions: route subcutaneous; how it was run: as §2
Mus musculus [4] = experiment: Effect on compound induced hypothermia in Swiss Albino mouse at 5 mg/kg in presence of 0.1 mg/kg WAY 100635 after 60 mins relative to control; how it was run: as §1

Which results are given for CCCN(CCC)C1CCc2cccc(O)c2C1 (centres undefined) [8-OH-DPAT]?
Activity (Mus musculus [1]): -0.1 °C; Activity (Mus musculus [2]): -0.7 °C; Activity (Mus musculus [3]): -1 °C; Activity (Mus musculus [4]): 0.1 °C

— ChEMBL document CHEMBL1143707, “7-Arylpiperazinylalkyl and 7-tetrahydroisoquinolinylalkyl derivatives of 8-alkoxy-purine-2,6-dione and some of their purine-2,6,8-trione analogs as 5-HT(1A), 5-HT(2A), and 5-HT(7) serotonin receptor ligands” (Bioorg Med Chem, 2007)
